These results are taken from ChEMBL document CHEMBL3091322 (J Med Chem, 2013).

The nature of assay [1]: Displacement of [3H]nisoxetine from Sprague-Dawley rat brain frontal cortex NET by scintillation counting analysis. In kind it is tissue-based. The method, boiled down:
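Frontal cortex membranes from male Sprague-Dawley rats incubated with 0.5 nM [3H]nisoxetine for 180 min at 0–4°C in pH 7.4 Tris/NaCl/KCl buffer. Desipramine used for nonspecific binding. Full concentration curves run for compounds giving >70% displacement at 10 µM. Filtration and scintillation counting; Ki calculated.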

Assay [2] is filed under the species Rattus norvegicus. The experiment in a line: Displacement of [3H]nisoxetine from Sprague-Dawley rat brain frontal cortex NET at 10 uM by scintillation counting analysis. The format is tissue-based. The method, boiled down: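 Rat frontal cortex membranes (8 mg original wet weight) in Tris/NaCl/KCl buffer, pH 7.4, with 0.5 nM [3H]nisoxetine for 180 min at 0–4°C. Single test concentration of 10 µM. Nonspecific binding defined with desipramine. Filtration on GF/B filters, then scintillation counting. Result reported as percent displacement.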

Assay [3] deals with T1, Sodium-dependent serotonin transporter (Homo sapiens, UniProt P31645). Put plainly: biochemical. In kind it is cell-based, COS-7.
Target sequence in this assay (P31645 whole entry): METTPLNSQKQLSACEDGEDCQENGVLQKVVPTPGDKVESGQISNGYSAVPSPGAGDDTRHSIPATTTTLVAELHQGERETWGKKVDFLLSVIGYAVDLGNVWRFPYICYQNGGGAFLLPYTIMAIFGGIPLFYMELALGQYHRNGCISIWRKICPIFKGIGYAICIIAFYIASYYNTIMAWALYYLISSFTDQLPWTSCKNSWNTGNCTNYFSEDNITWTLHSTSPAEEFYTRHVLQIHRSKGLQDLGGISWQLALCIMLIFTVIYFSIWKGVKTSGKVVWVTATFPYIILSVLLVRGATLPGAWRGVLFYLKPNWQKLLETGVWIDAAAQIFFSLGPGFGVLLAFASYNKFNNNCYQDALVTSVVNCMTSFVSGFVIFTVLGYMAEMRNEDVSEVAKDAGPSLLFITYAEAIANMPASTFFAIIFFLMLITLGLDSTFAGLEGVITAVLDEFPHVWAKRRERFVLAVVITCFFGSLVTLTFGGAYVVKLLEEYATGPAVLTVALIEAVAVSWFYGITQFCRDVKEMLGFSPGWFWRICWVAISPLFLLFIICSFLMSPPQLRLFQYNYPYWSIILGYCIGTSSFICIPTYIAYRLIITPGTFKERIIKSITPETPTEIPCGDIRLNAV
Assay [4] has as its target Sodium-dependent serotonin transporter (Rattus norvegicus) (UniProt P31652). Put plainly: Displacement of [3H]citalopram from Sprague-Dawley rat brain stem SERT site S1 at 10 uM by scintillation counting analysis. In kind it is tissue-based. A general note: Displacement assays read how much labelled ligand stays bound in the presence of the test substance.
The target in assay [5] is Sodium-dependent serotonin transporter (Rattus norvegicus, UniProt P31652). Put plainly: Displacement of [3H]citalopram from Sprague-Dawley rat brain stem SERT site S1 by scintillation counting analysis.
Sodium-dependent serotonin transporter (Rattus norvegicus, UniProt P31652), sequence (P31652 whole entry): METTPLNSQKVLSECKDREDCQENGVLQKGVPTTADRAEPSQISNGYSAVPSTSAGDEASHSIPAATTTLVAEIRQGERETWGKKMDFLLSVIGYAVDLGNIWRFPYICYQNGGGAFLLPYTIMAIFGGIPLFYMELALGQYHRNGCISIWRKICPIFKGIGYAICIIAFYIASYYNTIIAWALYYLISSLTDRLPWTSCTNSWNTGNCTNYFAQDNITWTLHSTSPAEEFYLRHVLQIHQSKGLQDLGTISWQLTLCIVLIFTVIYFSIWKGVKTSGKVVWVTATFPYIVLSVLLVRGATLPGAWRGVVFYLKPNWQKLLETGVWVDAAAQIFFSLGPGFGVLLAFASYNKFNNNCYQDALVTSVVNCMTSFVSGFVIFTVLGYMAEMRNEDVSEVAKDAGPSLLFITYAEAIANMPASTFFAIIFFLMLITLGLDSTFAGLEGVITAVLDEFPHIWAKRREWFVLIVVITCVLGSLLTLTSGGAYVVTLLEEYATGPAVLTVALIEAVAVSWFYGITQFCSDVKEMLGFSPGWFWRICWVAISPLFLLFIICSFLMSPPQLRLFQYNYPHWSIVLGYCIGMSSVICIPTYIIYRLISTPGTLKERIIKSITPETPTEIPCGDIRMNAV
The species named for assay [6] is Rattus norvegicus. The experiment in a line: Selectivity ratio of Ki for Sprague-Dawley rat brain frontal cortex NET to Ki for Sprague-Dawley rat brain stem SERT. In kind it is tissue-based.
In assay [7] the target is T1, Sodium-dependent serotonin transporter. Particulars: COS-7.
Target sequence in this assay (P31645 whole entry, looked up): as the sequence (P31645 whole entry) above

Sodium-dependent serotonin transporter (Rattus norvegicus), sequence (P31652 whole entry): as the sequence (P31652 whole entry) above

What is called Ki is the dissociation constant of the complex between target and ligand, obtained from inhibition or displacement. Turning to `CN(CCCC1(c2ccc(F)cc2)OCc2cc(C#N)ccc21)Cc1c[nH]c2ccccc12` (racemic), the Ki in assay [1] is 1300 nM.

By inhibition is commonly meant the relative decrease from the control value, in per cent. Consider `CN(C)CCCC1(c2ccc(F)cc2)OCc2cc(-c3ccc(N)cc3)ccc21` (racemic), for which the inhibition in the assay listed under Rattus norvegicus [2] was determined as 42%.

Regarding `CN(C)CCCC1(c2ccc(F)cc2)OCc2cc(-c3ccc([N+](=O)[O-])cc3)ccc21` (racemic), the affinity in assay [1] corresponds to a Ki of 8280 nM.

As for `COc1ccc2[nH]cc(CN(C)CCCC3(c4ccc(F)cc4)OCc4cc(C#N)ccc43)c2c1` (racemic), in assay [1], the Ki stood at 5090 nM.

`CN(C)CCCC1(c2ccc(F)cc2)OCc2cc(C=O)ccc21` (racemic) showed an inhibition in the assay filed under Rattus norvegicus [2] of 46.1%.

In the assay filed under Rattus norvegicus [2], `CN(C)CCCC1(c2ccc(F)cc2)OCc2cc(CN3CCCCC3)ccc21` (racemic) yielded an inhibition of 29.3%.

The compound `CN(C)CCCC1(c2ccc(-c3cccc(C#N)c3)cc2)OCc2cc(C#N)ccc21` (racemic) came in with a Ki in assay [1] of 2800 nM.

For orientation: IC50 means the concentration that gives 50% inhibition. In turn, `CN(C)CCCC1(c2ccc(F)cc2)OCc2cc(/C=C/c3ccccc3)ccc21` (single isomer, unassigned; (+)) registered an IC50 in assay [3] of 3400 nM.

The compound `CN(C)CCCC1(c2ccc(F)cc2)OCc2cc(CNCc3ccc4ccccc4c3)ccc21` (racemic) registered an inhibitory constant (Ki) in assay [1] of 653 nM.

Turning to `CN(C)CCCC1(c2ccc(F)cc2)OCc2cc(/C=C/Cc3ccccc3)ccc21` (racemic), in assay [1], affinity was put at a Ki of 4750 nM.

In the case of `CN(CCCC1(c2ccc(F)cc2)OCc2cc(C#N)ccc21)Cc1ccnc2ccccc12` (stereo not drawn), the inhibition in the assay filed under Rattus norvegicus [2] was found to be 31.2%.

Regarding `CN(C)CCCC1(c2ccc(F)cc2)OCc2cc(CN)ccc21` (racemic), the inhibition in the assay listed under Rattus norvegicus [2] turned out to be 33.2%.

As for `CN(C)CCCC1(c2ccc(F)cc2)OCc2cc(CNCc3coc4ccccc34)ccc21` (racemic), the inhibition constant (Ki) in assay [1] came out at 284 nM.

For `CN(CCCC1(c2ccc(F)cc2)OCc2cc(C#N)ccc21)Cc1coc2ccccc12` (racemic), the Ki in assay [1] was determined as 265 nM.

As to `CN(C)CCCC1(c2ccc(Br)cc2)OCc2cc(C#N)ccc21` (racemic), the inhibition in the assay listed under Rattus norvegicus [2] was determined as 45%.

On to `CN(C)CCCC1(c2ccc(-c3cccc(N)c3)cc2)OCc2cc(C#N)ccc21` (racemic), for which the inhibitory constant (Ki) in assay [1] was determined as 7020 nM.

The compound `CN(CCCCc1ccccc1)CCCC1(c2ccc(F)cc2)OCc2cc(C#N)ccc21` (racemic) displayed a Ki in assay [1] of 448 nM.

With `CN(CCCC1(c2ccc(F)cc2)OCc2cc(C#N)ccc21)CCc1ccccc1` (racemic), the Ki in assay [1] turned out to be 179 nM; in assay [5], 40.9 nM. Moreover, the inhibition in assay [4] is more than 70%. In addition, the Ratio Ki in the assay filed under Rattus norvegicus [6] was 4.4. The same compound yielded a 50% inhibitory concentration (IC50) in assay [3] of 5300 nM.

Compound `CN(CCN)CCCC1(c2ccc(F)cc2)OCc2cc(C#N)ccc21` (racemic) showed an inhibition in the assay listed under Rattus norvegicus [2] of 20.2%.

In assay [1], `CN(C)CCCC1(c2ccc(F)cc2)OCc2cc(CN3CCN(c4ccccc4)CC3)ccc21` (racemic) came in with a Ki of 11100 nM.

Compound `CN(CCCC1(c2ccc(F)cc2)OCc2cc(C#N)ccc21)C1CC=C(c2c[nH]c3ccccc23)CC1` (racemic) registered a Ki in assay [1] of 1020 nM.

For `CCCN(C)CCCC1(c2ccc(F)cc2)OCc2cc(C#N)ccc21` (racemic), the values for the inhibition (in assay [4]; in the assay filed under Rattus norvegicus [2]) were more than 70% and 60.4%, respectively. For the same compound, the Ki in assay [5] worked out at 118 nM.

As to `CN(C)CCCC1(c2ccc(F)cc2)OCc2cc(CNCc3ccc4c(c3)Cc3ccccc3-4)ccc21` (racemic), the Ki in assay [1] came to 2330 nM; in assay [5], 23.6 nM. In assay [4], the inhibition was more than 70%. Further, the Ratio Ki in the assay listed under Rattus norvegicus [6] was 99.

Compound `CN(C)CCCC1(c2ccc(F)cc2)OCc2cc(CN3CCN(c4cccc(Cl)c4Cl)CC3)ccc21` (racemic) had an inhibition in the assay listed under Rattus norvegicus [2] of 19.7%.

The compound `CN(C)CCCC(O)(c1ccc(Br)cc1)c1ccc(C#N)cc1CO` (racemic) had an inhibition in the assay listed under Rattus norvegicus [2] of 17%.

Compound `CN(C)CCCC1(c2ccc(F)cc2)OCc2cc(CN(C)CCCC3(c4ccc(F)cc4)OCc4cc(C#N)ccc43)ccc21` (racemic) registered an inhibition in the assay filed under Rattus norvegicus [2] of 65.1%.

In turn, `CN(CCCC1(c2ccc(F)cc2)OCc2cc(C#N)ccc21)Cc1ccc2ccccc2c1` (racemic) displayed a Ki in assay [1] of 272 nM.

In the case of `CN(CCCC1(c2ccc(F)cc2)OCc2cc(C#N)ccc21)Cc1ccncc1` (racemic), in the assay listed under Rattus norvegicus [2], the inhibition was 28.1%.

In assay [1], `CN(CCCC1(c2ccc(F)cc2)OCc2cc(C#N)ccc21)Cc1ccc(N(C)C)cc1` (racemic) returned a Ki of 1380 nM.

On to `CN(C)CCCC1(c2ccc(F)cc2)COc2ccc(Br)cc21` (racemic), for which the Ki in assay [1] is 4970 nM.

Take `CN(CCCC1(c2ccc(F)cc2)OCc2cc(C#N)ccc21)Cc1ccc2c(c1)Cc1ccccc1-2` (racemic): the inhibition is more than 70% in assay [4] and 60.3% in the assay listed under Rattus norvegicus [2]. This compound also displayed a Ki in assay [5] of 19 nM.

For the compound `CN(C)CCCC1(c2ccc(F)cc2)OCc2cc(C(N)=O)ccc21` (racemic), the affinity in assay [1], expressed as Ki, was 123 nM.

In the case of `CN(CCCC1(c2ccc(F)cc2)OCc2cc(C#N)ccc21)Cc1csc2ccccc12` (racemic), in the assay listed under Rattus norvegicus [2], the inhibition is 62.9%.

For the compound `CN(C)CCCC1(c2ccc(/C=C/c3ccccc3)cc2)OCc2cc(C#N)ccc21` (racemic), in assay [7], the T1/2 was 44 min. The same compound had an inhibition in the assay filed under Rattus norvegicus [2] of 44%.

As to `CN(C)CCCC1(c2ccc(F)cc2)OCc2cc(CN(C)C)ccc21` (racemic), the inhibition in the assay listed under Rattus norvegicus [2] turned out to be 21.9%.

On to `COC(=O)c1ccc2c(c1)COC2(CCCN(C)C)c1ccc(F)cc1` (racemic), for which the inhibition in the assay listed under Rattus norvegicus [2] was found to be 64.3%.

Take `CN(C)CCCC1(c2ccc(F)cc2)OCc2c(I)cccc21` (racemic): the affinity in assay [1] corresponds to a Ki of 11300 nM.

`CN(CCCC1(c2ccc(F)cc2)OCc2cc(C#N)ccc21)CC1CC1` (racemic) returned an inhibition in the assay filed under Rattus norvegicus [2] of 69.8%.

Take `CCCCN(C)CCCC1(c2ccc(F)cc2)OCc2cc(C#N)ccc21` (racemic): the values for the inhibition constant Ki in assay [1] and in assay [5] were 276 nM and 61.6 nM, respectively. Also, the inhibition in assay [4] was more than 70%.

Turning to `CN(C)CCCC1(c2ccc(F)cc2)OCc2cc(CNCc3ccc4c(c3)COC4(CCCN(C)C)c3ccc(F)cc3)ccc21` (racemic), in the assay filed under Rattus norvegicus [2], the inhibition was found to be 66.9%.

Regarding `CN(C)CCCC1(c2ccc(F)cc2)OCc2cc(CN3CCOCC3)ccc21` (racemic), the Ki is more than 80000 nM in assay [1] and 13.6 nM in assay [5]. In assay [4], this compound came in with an inhibition of more than 70%.

Turning to `COc1ccccc1N1CCN(Cc2ccc3c(c2)COC3(CCCN(C)C)c2ccc(F)cc2)CC1` (racemic), the inhibition in the assay filed under Rattus norvegicus [2] stood at 39.7%.
